Here are results for 26 molecules from ChEMBL document CHEMBL2169872, “(S)-N-(2,5-Dimethylphenyl)-1-(quinoline-8-ylsulfonyl)pyrrolidine-2-carboxamide as a small molecule inhibitor probe for the study of respiratory syncytial virus infection” (J Med Chem, 2012).

In data set [1] the test system is HEp-2. Put plainly: Cytotoxicity against human Hep2 cells by Cell Titer-Glo assay. The format is cell-based.
Data set [2] relates to Respiratory syncytial virus. The experiment in a line: Antiviral activity against Respiratory syncytial virus Long infected in human Hep2 cells assessed as reduction in virus-induced cytopathogenicity by Cell Titer-Glo assay. The format is functional, organism-based. The conditions noted are these: HEp-2. Background: Protection from cytopathic effect is a common read-out in antiviral testing.

In data set [3] the test system is Respiratory syncytial virus. Put plainly: Antiviral activity against Respiratory syncytial virus Long infected in human Hep2 cells assessed as protection against virus-induced cytopathogenicity by measuring cell viability at 24 hrs post infection by Cell Titer-Glo assay. In kind it is functional, HEp-2. In a few lines:
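HEp-2 cells seeded at 10 000/well and held 24 h at 37 °C, 5% CO₂, then infected at time 0 with hRSV Long at MOI 3.0. Compound added at 25 μM final, in triplicate, at −1 to 24 h post-infection. After 6 days at 37 °C, plates were brought to room temperature and Cell Titer-Glo luminescence read after 10 min. Cell-only and virus-only controls were included.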

Data set [4] has as its system Respiratory syncytial virus. The experiment in a line: Antiviral activity against Respiratory syncytial virus Long infected in human Hep2 cells assessed as log reduction in virus titer at 25 uM by virus plaque reduction assay. The format is functional, HEp-2. Background: Plaque reduction counts the foci of infection that form in a cell layer.
Data set [5] deals with Respiratory syncytial virus. Put plainly: Antiviral activity against Respiratory syncytial virus Long infected in human Hep2 cells assessed as post infection time duration of protection against virus-induced cytopathogenicity by Cell Titer-Glo assay. In kind it is functional, HEp-2. The gist of the method:
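HEp-2 cells seeded at 10 000 cells/well, held 24 h at 37 °C, 5% CO2, then infected with hRSV Long at MOI 3.0 at time 0. Compound added at 25 μM final, in triplicate, at −1, 0, 1, 2, 3, 5, 7, 21 or 24 h pi. Incubated 6 days at 37 °C, 5% CO2. Read by Cell Titer-Glo luminescence after 30 min room-temperature equilibration and 10 min reagent incubation. Uninfected and infected untreated wells served as controls.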

Data set [6] in a line: Aqueous solubility in PBS buffer. In kind it is physicochemical.
The nature of data set [7]: Chemical stability in 50% PBS/50% acetonitrile solution assessed as unchanged parent compound remaining after 48 hrs. The following applies: read-out: Stability. The format is physicochemical.
The subject of data set [8] is HEp-2. The experiment in a line: Cytotoxicity against uninfected human Hep2 cells assessed as cell viability at 25 uM measured after 144 hrs by Cell Titer-Glo assay. In kind it is cell-based. The following applies: hep-2, 144 h. In a few lines: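 Uninfected HEp-2 cells were given compound at 25 μM at time point 0. Viability was read by Cell Titer-Glo after 144 h.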
(In general: In ATP-based viability assays light output follows the ATP content of the culture.)

The nature of data set [9]: Selectivity index, ratio of CC50 for human Hep2 cells to EC50 for Respiratory syncytial virus Long infected in human Hep2 cells.

Each structure is given as a SMILES string. pEC50: −log10 of the molar value. In brackets after ≈: the same amount, converted by molar mass. Bounds are passed on as bounds.

The term CC50 denotes the concentration that lowers cell viability or growth by half. Read a high CC50 as better tolerance by the cells. As usually defined, the pEC50 is the EC50 on a negative log10 scale, so that one unit is a factor of ten. In general, solubility refers to the concentration that dissolves in the medium under given conditions. Lower therefore signals a poorly soluble substance.

`Cc1ccc(NC(=O)C(C)NS(=O)(=O)c2cccc3cccnc23)c(C)c1` (configuration not stated) came in with a CC50 with HEp-2 [1] of over 50 µM. In addition, in data set [2], the pEC50 was under 4.30.

The molecule `Cc1ccnc(C)c1NC(=O)[C@@H]1CCCN1S(=O)(=O)c1cccc2cccnc12` showed a CC50 in the data set on HEp-2 [1] of over 50 µM. Moreover, the pEC50 in data set [2] was under 4.30.

`Cc1ccc(NC(=O)CN(C)S(=O)(=O)c2cccc3cccnc23)c(C)c1` registered a CC50 in the data set on HEp-2 [1] of over 50 µM. In addition, the pEC50 in data set [2] is under 4.30.

`O=C(Nc1ccc(Cl)cc1Cl)[C@@H]1CCCN1S(=O)(=O)c1cccc2cccnc12` came in with a CC50 in the data set on HEp-2 [1] of over 50 µM. For the same molecule, the negative-log EC50 (pEC50) in data set [2] was under 4.30.

Molecule `Cc1cc(NC(=O)[C@@H]2CCCN2S(=O)(=O)c2cccc3cccnc23)n(C(C)(C)C)n1` registered a CC50 in the data set on HEp-2 [1] of over 50 µM. Further, the pEC50 in data set [2] is under 4.30.

As for `Cc1ccc(NC(=O)[C@@H]2CCCN2S(=O)(=O)c2cccc3cccnc23)cc1`, it took 31.7 µM to reach half-maximal cytotoxicity with HEp-2 [1] (CC50). Also, the pEC50 in [2] was under 4.30.

`CC(C)c1ccccc1NC(=O)[C@@H]1CCCN1S(=O)(=O)c1cccc2cccnc12`: in the data set on HEp-2 [1], it took 29.9 µM to reach half-maximal cytotoxicity (CC50). The pEC50 in data set [2] is 4.75.

Molecule `Cc1ccc(Cl)cc1NC(=O)[C@@H]1CCCN1S(=O)(=O)c1cccc2cccnc12` showed a CC50 with HEp-2 [1] of 10 µM. Besides, the negative-log EC50 (pEC50) in data set [2] was 5.66.

As for `Cc1ccc(NC(=O)CNS(=O)(=O)c2cccc3cccnc23)c(C)c1`, the half-maximal cytotoxic concentration (CC50) in the data set on HEp-2 [1] was over 50 µM. In addition, the pEC50 in [2] was under 4.30.

`Cc1ccc(C(F)(F)F)cc1NC(=O)[C@@H]1CCCN1S(=O)(=O)c1cccc2cccnc12` displayed a 50% cytotoxic concentration (CC50) in the data set with HEp-2 [1] of 4.8 µM. In data set [2], the pEC50 was under 4.30.

Turning to `Cc1ccc(C)c(NC(=O)[C@@H]2CCCN2S(=O)(=O)c2cccc3cccnc23)c1`, the Activity in data set [3] was found to be 26%. Further, in [4], the FC is given as 2. In addition, in data set [5], the Time turned out to be 1 h. In the data set with HEp-2 [1], this molecule showed a CC50 of 30.9 µM. This molecule had a solubility in [6] of 92.7 µg/mL (≈ 226 µM). Moreover, in [2], the pEC50 is 5.64. For the same molecule, in data set [7], the remaining at 48 h is 95.4%.

As to `Cc1ccccc1NC(=O)[C@@H]1CCCN1S(=O)(=O)c1cccc2cccnc12`, in the data set on HEp-2 [1], the CC50 is over 50 µM. Further, the pEC50 in data set [2] was 4.62.

Turning to `O=C(Nc1ccccc1)[C@@H]1CCCN1S(=O)(=O)c1cccc2cccnc12`, in the data set on HEp-2 [1], the CC50 came to 35.6 µM. In addition, the pEC50 in data set [2] was under 4.30.

For `NC(=O)c1ncn([C@@H]2O[C@H](CO)[C@@H](O)[C@H]2O)n1` [RIBAVIRIN], in [4], the FC was found to be 2.5. Besides, the Time in data set [5] came to 7 h. In the data set on HEp-2 [1], this molecule displayed a CC50 of 114 µM. Moreover, in the data set on HEp-2 [8], the Activity is 90%. Further, the pEC50 in [2] was 4.55.

Regarding `COc1ccc(C)cc1NC(=O)[C@@H]1CCCN1S(=O)(=O)c1cccc2cccnc12`, the CC50 with HEp-2 [1] was over 50 µM. The pEC50 in data set [2] was under 4.30.

As for `Cc1ccc(Cl)c(NC(=O)[C@@H]2CCCN2S(=O)(=O)c2cccc3cccnc23)c1`, the CC50 in the data set on HEp-2 [1] was over 50 µM. Moreover, in data set [2], the pEC50 was under 4.30.

`Cc1ccc(NC(=O)[C@H]2CCCN2S(=O)(=O)c2cccc3cccnc23)c(C)c1`: the CC50 in the data set on HEp-2 [1] was determined as 38.1 µM. Moreover, the selectivity ratio in [9] came to 0.8. Also, the pEC50 in data set [2] was under 4.30.

Turning to `COc1ccc(C)c(NC(=O)[C@@H]2CCCN2S(=O)(=O)c2cccc3cccnc23)c1`, in [4], the FC stood at 1. In the data set on HEp-2 [1], the CC50 worked out at 44.2 µM. Besides, the Activity in the data set with HEp-2 [8] worked out at 88%. Also, the pEC50 in data set [2] is 5.38.

Turning to `Cc1cccc(C)c1NC(=O)[C@@H]1CCCN1S(=O)(=O)c1cccc2cccnc12`, the CC50 in the data set with HEp-2 [1] was over 50 µM. The pEC50 in [2] is under 4.30.

Regarding `CCc1ccccc1NC(=O)[C@@H]1CCCN1S(=O)(=O)c1cccc2cccnc12`, the CC50 in the data set with HEp-2 [1] was over 50 µM. Besides, the pEC50 in data set [2] is 4.67.

On to `Cc1ccc(NC(=O)[C@@H]2CCCN2S(=O)(=O)c2cccc3cccnc23)c(C)c1`, for which the FC in data set [4] is on record as 1. The molecule also registered a CC50 with HEp-2 [1] of 31.8 µM. Moreover, the selectivity ratio in data set [9] was 11.8. Also, the pEC50 in [2] was 5.57.

As for `Cc1ccc(NC(=O)C2CCCN2S(=O)(=O)c2cccc3cccnc23)c(C)c1` (racemic), in data set [4], the FC worked out at 2.1. Also, in the data set with HEp-2 [1], the midpoint of cytotoxicity, the CC50, lay at 31.5 µM. For the same molecule, the selectivity ratio in data set [9] came to 6.3. The pEC50 in data set [2] is 5.30.

Turning to `Cc1cccc(NC(=O)[C@@H]2CCCN2S(=O)(=O)c2cccc3cccnc23)c1`, half-maximal cytotoxicity with HEp-2 [1] (CC50) was put at 25.5 µM. The pEC50 in [2] is under 4.30.

The molecule `Cc1ccc(C(C)(C)C)cc1NC(=O)[C@@H]1CCCN1S(=O)(=O)c1cccc2cccnc12` displayed a CC50 with HEp-2 [1] of 6.5 µM. Further, the pEC50 in [2] is under 4.30.

Regarding `Cc1cc(C)cc(NC(=O)[C@@H]2CCCN2S(=O)(=O)c2cccc3cccnc23)c1`, the CC50 in the data set on HEp-2 [1] stood at 31.3 µM. In addition, the pEC50 in [2] is under 4.30.

In the data set on HEp-2 [1], `Cc1ccc(C(C)C)cc1NC(=O)[C@@H]1CCCN1S(=O)(=O)c1cccc2cccnc12` returned a CC50 of 9.7 µM. Further, the pEC50 in [2] was under 4.30.
